Experimental data as given in PubChem BioAssay AID652011 (Sanford-Burnham Center for Chemical Genomics, 2013).
Where “and” joins values, the source holds several entries; their conditions need not be identical. Equal values may be shown once.

What follows are compounds tested against Endothelial PAS domain-containing protein 1 (Homo sapiens) (UniProt Q99814) (assay: HIF reporter inhibition across pancreatic and renal lines – cell-based, luminescence, MIAPaCa-2, 786-0, panel, SAR follow-up (AID 652011)). Details: MIAPaCa-2/PANC HIF reporter, luciferase luminescence, desferoxamine, overnight, HIF2a PANC, run 2; at 99 µM (top of the series).
Endothelial PAS domain-containing protein 1 (Homo sapiens), sequence (Q99814 whole entry, looked up, the tested form may be a part): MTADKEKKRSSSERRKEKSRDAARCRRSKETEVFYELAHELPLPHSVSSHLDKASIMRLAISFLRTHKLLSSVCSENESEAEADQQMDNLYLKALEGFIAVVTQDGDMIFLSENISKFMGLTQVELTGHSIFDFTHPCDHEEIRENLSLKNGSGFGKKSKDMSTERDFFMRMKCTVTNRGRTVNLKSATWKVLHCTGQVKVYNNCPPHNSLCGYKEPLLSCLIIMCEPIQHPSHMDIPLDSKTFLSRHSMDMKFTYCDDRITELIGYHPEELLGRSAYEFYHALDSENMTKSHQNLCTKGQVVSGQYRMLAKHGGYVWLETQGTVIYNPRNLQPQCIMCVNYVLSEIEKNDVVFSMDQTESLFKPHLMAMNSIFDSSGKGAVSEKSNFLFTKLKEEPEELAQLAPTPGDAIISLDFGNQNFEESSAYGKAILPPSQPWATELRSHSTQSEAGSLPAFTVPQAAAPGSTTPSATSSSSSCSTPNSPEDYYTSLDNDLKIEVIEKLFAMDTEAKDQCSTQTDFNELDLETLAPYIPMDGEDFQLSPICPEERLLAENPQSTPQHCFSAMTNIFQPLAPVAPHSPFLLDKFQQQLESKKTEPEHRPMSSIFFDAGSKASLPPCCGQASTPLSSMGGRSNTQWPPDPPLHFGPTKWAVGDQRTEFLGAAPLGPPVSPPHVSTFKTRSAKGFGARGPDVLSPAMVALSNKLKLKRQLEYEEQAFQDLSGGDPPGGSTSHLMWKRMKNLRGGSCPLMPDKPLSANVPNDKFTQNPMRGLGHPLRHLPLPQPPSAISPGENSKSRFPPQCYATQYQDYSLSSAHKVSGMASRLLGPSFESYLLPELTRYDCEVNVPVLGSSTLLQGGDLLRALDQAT
How it was run: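 Reagent: Desferoxamine added before compound | Doses: Compounds from 10 mM and 0.3125 mM stocks, 1% DMSO final | Times: Overnight seeding and compound exposure, 37 °C, 5% CO2, 10-min detection | Measured by: One-Glo luciferase luminescence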

Row | Structure (SMILES) | inhibition
1 | CC(C)(C)c1ccc(-c2noc(CCC(=O)NC3CC3)n2)cc1 | 50%
2 | CCNC(=O)CCc1nc(-c2cccc(C)c2)no1 | -15.7%
3 | CC(C)(C)c1ccc(-c2noc(CCC(=O)O)n2)cc1 | 124%
4 | CCNC(=O)CCc1nc(-c2ccc(C(C)(C)C)cc2)no1 | 84.7% and 55.9%
5 | CCOc1ccc(-c2noc(CCC(=O)NC)n2)cc1 | 112%
6 | CC(C)c1ccc(-c2noc(CCC(=O)NC3CC3)n2)cc1 | 26.7%
7 | CCNC(=O)CCc1nc(-c2cccc(F)c2)no1 | -6.32%
8 | CCNC(=O)CCc1nc(-c2ccc(OCC)cc2)no1 | -15.1%
9 | CCCCc1ccc(-c2noc(CCC(=O)NCC)n2)cc1 | 9.61%
10 | CC(C)(C)c1ccc(-c2noc(CCC(=O)Nc3cccc([N+](=O)[O-])c3)n2)cc1 | 86.3%
11 | CCc1ccc(-c2noc(CCC(=O)NC(C)(C)C)n2)cc1 | -22.9%
12 | C=CCNC(=O)CCc1nc(-c2ccc(C(C)(C)C)cc2)no1 | 82%
13 | CCNC(=O)CCc1nc(-c2ccc(CC)cc2)no1 | -47%
14 | CCCCc1ccc(-c2noc(CCC(=O)NC(C)(C)C)n2)cc1 | 89%
15 | CCNC(=O)CCc1nc(-c2ccccc2Cl)no1 | 13.5%
16 | COc1cccc(NC(=O)CCc2nc(-c3ccc(C(C)(C)C)cc3)no2)c1 | 131%

Row | Structure (SMILES) | inhibition
17 | CC(C)(C)c1ccc(-c2noc(CCC(=O)N3CCCCC3)n2)cc1 | 106%
18 | CCNC(=O)CCc1nc(-c2ccccc2C)no1 | -1.15%
19 | CNC(=O)CCc1nc(-c2ccc(OC)cc2)no1 | -21.8%
20 | O=C(O)CCc1nc(-c2ccccc2)no1 | 45.4%
21 | CC(C)c1ccc(-c2noc(CCC(=O)NC(C)(C)C)n2)cc1 | 90%
22 | CCC(C)NC(=O)CCc1nc(-c2ccc(C(C)C)cc2)no1 (stereo unspecified) | 38.4%
23 | CC(C)(C)NC(=O)CCc1nc(-c2ccc(C(C)(C)C)cc2)no1 | 102%
24 | CC(C)(C)c1ccc(-c2noc(CCC(=O)Nc3cccnc3)n2)cc1 | 126%
25 | CCc1ccc(-c2noc(CCC(=O)NC3CC3)n2)cc1 | -46.2%
26 | CC(C)(C)c1ccc(-c2noc(CCC(N)=O)n2)cc1 | 124% and 92.8%
27 | CCCNC(=O)CCc1nc(-c2ccc(C(C)(C)C)cc2)no1 | 73%
28 | CC(C)(C)c1ccc(-c2noc(CCC(=O)NC3CCC3)n2)cc1 | 90.3%
29 | CCCCc1ccc(-c2noc(CCC(=O)NC(C)CC)n2)cc1 (stereo unspecified) | 37.9%
30 | CCNC(=O)CCc1nc(-c2ccccc2)no1 | 13%
31 | CCNC(=O)CCc1nc(-c2ccc(C(C)C)cc2)no1 | -41.3%
